Laboratory results from ChEMBL document CHEMBL2069224, “Synthesis and cytotoxic activity of non-naturally substituted 4-oxycoumarin derivatives” (Bioorg Med Chem Lett, 2012).
Converted amounts (≈) assume the structure as drawn. The source made the active and inactive calls. No cut-off for these calls is given here.

Experiments:
MCF7 [1] = assay: Cytotoxicity against human MCF7 cells assessed as cell viability at 10 uM after 72 hrs by WST1 assay relative to control; assay type: functional; details: MCF7, 72 h, read-out: Activity
Procedure, shortened: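 After 24 h attachment, MCF-7 cells (RPMI 1640, 10% FBS, L-glutamine, antibiotics, 37 °C, 5% CO2) were exposed 72 h to a single 10 µM concentration. WST-1 was added at 1/10 volume, incubated 60 min at 37 °C, and absorbance read at 450 nm. Viability is expressed as % of vehicle-treated cells, from three independent experiments each in triplicate.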

HL-60 [2] = assay: Cytotoxicity against human HL60 cells assessed as cell viability at 10 uM after 72 hrs by WST1 assay relative to control; assay type: functional; details: HL-60, 72 h, read-out: Activity
Procedure, shortened: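 Suspension HL-60 cells were kept in IMDM with 20% FBS, L-glutamine and antibiotics at 37 °C under 5% CO2. They were seeded without an attachment wait and exposed 72 h to a single 10 µM concentration. WST-1 was added at 1/10 volume, incubated 60 min at 37 °C, and formazan read at 450 nm. Viability is given as % of vehicle-treated cells, from three independent experiments in triplicate.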

U-937 [3] = assay: Cytotoxicity against human U937 cells after 72 hrs by WST1 assay in presence of 20% FBS; assay type: functional, cell-based; details: U-937, 72 h
Procedure, shortened: (§1)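 Cells were cultured with 10% FBS. Viability runs used 10% or 20% FBS and 72 h exposure over 0.01–100 µM. WST-1 cleavage to formazan was read at 450 nm. % viable cells vs vehicle was fitted by nonlinear least squares to give IC50.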

N2a = assay: Cytotoxicity against mouse Neuro2a cells after 72 hrs by WST1 assay in presence of 10% FBS; assay type: functional, cell-based; procedure, shortened: as §1
[4] = Solubility of the compound in RPMI 1640 medium by microscopic analysis; assay type: physicochemical
Procedure, shortened: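 Compound solubility in the assay medium was judged by microscopic inspection.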

MCF7 [5] = assay: Cytotoxicity against human MCF7 cells after 72 hrs by WST1 assay in presence of 20% FBS; assay type: functional, cell-based; details: MCF7, 72 h
Procedure, shortened: (§2)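 MCF-7 cells from ATCC were grown in RPMI 1640 with 10% FBS, 2 mM L-glutamine and antibiotics at 37 °C under 5% CO2. They were seeded in 96-well plates, allowed to attach 24 h, then treated 72 h at 0.01–100 µM in 10% or 20% FBS. WST-1 was added at 1/10 volume for 60 min at 37 °C and A450 read. IC50 came from nonlinear least-squares fitting of % viability vs vehicle.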

HL-60 [6] = assay: Cytotoxicity against human HL60 cells after 72 hrs by WST1 assay in presence of 10% FBS; assay type: functional, cell-based
Procedure, shortened: (§3)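 HL-60 cells from ATCC were grown in IMDM with 2 mM L-glutamine, 20% FBS, amphotericin B, penicillin and streptomycin at 37 °C under 5% CO2. Suspension cells were seeded without an attachment wait, then treated 72 h at 0.01–100 µM in 10% or 20% FBS. WST-1 was added at 1/10 volume for 60 min at 37 °C and A450 read. IC50 came from a nonlinear least-squares fit of % viable cells vs vehicle.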

[7] = Cytotoxicity against mouse Neuro2a cells after 72 hrs by WST1 assay in presence of 20% FBS; assay type: functional, cell-based; details: N2a; procedure, shortened: as §1
HL-60 [8] = assay: Cytotoxicity against human HL60 cells after 72 hrs by WST1 assay in presence of 20% FBS; assay type: functional, cell-based; details: HL-60, 72 h; procedure, shortened: as §3
U-937 [9] = assay: Cytotoxicity against human U937 cells after 72 hrs by WST1 assay in presence of 10% FBS; assay type: functional, cell-based; procedure, shortened: as §1
MCF7 [10] = assay: Cytotoxicity against human MCF7 cells after 72 hrs by WST1 assay in presence of 10% FBS; assay type: functional, cell-based; procedure, shortened: as §2

Structure (SMILES)	viability at 10 µM (MCF7 [1]) [%]	viability at 10 µM (HL-60 [2]) [%]	other results
COc1ccc(-c2c(O)c3ccccc3oc2=O)c(OC)c1	91.9	100	
Cc1ccc2oc(=O)c(-c3ccccc3)c(O)c2c1	72.6	73.9	
Cc1ccc2oc(=O)cc(OCc3ccccc3)c2c1	104	76	
COc1ccc(-c2c(O)c3cc(C)ccc3oc2=O)cc1	106	83.9	
O=c1oc2ccccc2c(OCc2ccccc2)c1-c1ccccc1	113	94.7	
COc1ccc(-c2c(O)c3ccccc3oc2=O)cc1	115	86.6	
Cc1ccc2oc(=O)c(-c3ccccc3)c(OCc3ccccc3)c2c1	53.5	92.3	
COc1ccc2c(O)cc(=O)oc2c1OC	114	28.9	IC50 (U-937 [3]): 4.3 µM; Activity (N2a): Active; solubility [4]: 100 µM (≈ 22.2 µg/mL); IC50 (MCF7 [5]): 62.3 µM; Activity (HL-60 [6]): Active; IC50 [7]: 1400 nM; IC50 (HL-60 [8]): 9.1 µM; Activity (U-937 [9]): Active
COc1cc(OC)c2c(O)cc(=O)oc2c1	17.1	23.2	IC50 (U-937 [3]): 0.21 µM; Activity (N2a): Active; Activity (MCF7 [10]): Active; solubility [4]: 20 µM (≈ 4.44 µg/mL); IC50 (MCF7 [5]): 2.1 µM; Activity (HL-60 [6]): Active; IC50 [7]: 550 nM; IC50 (HL-60 [8]): 2 µM; Activity (U-937 [9]): Active
O=c1ccc2ccccc2o1 [COUMARIN]			IC50 (U-937 [3]): > 50 µM; IC50 (MCF7 [5]): > 50 µM; IC50 [7]: > 50000 nM; IC50 (HL-60 [8]): > 50 µM
O=c1cc(OCc2ccccc2)c2ccccc2o1	95	72.7	
O=c1oc2ccccc2c(O)c1-c1ccccc1	96.7	73.4	
COc1ccc(-c2c(O)c3cc(C)ccc3oc2=O)c(OC)c1	69	74.4	
CC/C(=C(\c1ccccc1)c1ccc(OCCN(C)C)cc1)c1ccccc1 [TAMOXIFEN]			IC50 (MCF7 [5]): 8.6 µM; IC50 (HL-60 [8]): 14.3 µM
